# Activity calls are given as the source filed them. No cut-off for these calls is given here.
# How the values were obtained:
# [1] = test system: PBMC; test: Induction of IL6 secretion in human PBMC; format: functional, cell-based
# Outline: (§1)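 Human PBMCs (5×10^6/mL; 1×10^6 per well) were cultured 24 h with TLR9 agonist 5 µg/mL or TLR7/8 agonist 100 µg/mL, alone or with antagonist at 1:4. Compounds were dissolved in PBS. Supernatant cytokines were measured by Luminex human 25-plex bead assay. One representative donor of six.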
# [2] = test system: PBMC; test: Induction of TNFalpha secretion in human PBMC; format: functional, cell-based; outline: as §1
# [3] = test system: PBMC; test: (§2) Induction of IP10 secretion in human PBMC; format: functional, cell-based; outline: as §1
# [4] = test system: PBMC; test: Induction of IFN-gamma secretion in human PBMC; format: functional, cell-based; outline: as §1
# [5] = test system: PBMC; test: Induction of IFNalpha secretion in human PBMC; format: functional, cell-based; outline: as §1
# [6] = test system: PBMC; test: Induction of MIG secretion in human PBMC; format: functional, cell-based; outline: as §1
# [7] = test system: PBMC; test: Induction of MIP1beta secretion in human PBMC; format: functional, cell-based; outline: as §1
# [8] = molecular target: Toll-like receptor 7 (Homo sapiens) (UniProt Q9NYK1); test: Agonist activity at TLR7/8 in human PBMC assessed as NF-kappaB activation at 100 ug/mL
# Toll-like receptor 7 (Homo sapiens), sequence (Q9NYK1 whole entry, looked up): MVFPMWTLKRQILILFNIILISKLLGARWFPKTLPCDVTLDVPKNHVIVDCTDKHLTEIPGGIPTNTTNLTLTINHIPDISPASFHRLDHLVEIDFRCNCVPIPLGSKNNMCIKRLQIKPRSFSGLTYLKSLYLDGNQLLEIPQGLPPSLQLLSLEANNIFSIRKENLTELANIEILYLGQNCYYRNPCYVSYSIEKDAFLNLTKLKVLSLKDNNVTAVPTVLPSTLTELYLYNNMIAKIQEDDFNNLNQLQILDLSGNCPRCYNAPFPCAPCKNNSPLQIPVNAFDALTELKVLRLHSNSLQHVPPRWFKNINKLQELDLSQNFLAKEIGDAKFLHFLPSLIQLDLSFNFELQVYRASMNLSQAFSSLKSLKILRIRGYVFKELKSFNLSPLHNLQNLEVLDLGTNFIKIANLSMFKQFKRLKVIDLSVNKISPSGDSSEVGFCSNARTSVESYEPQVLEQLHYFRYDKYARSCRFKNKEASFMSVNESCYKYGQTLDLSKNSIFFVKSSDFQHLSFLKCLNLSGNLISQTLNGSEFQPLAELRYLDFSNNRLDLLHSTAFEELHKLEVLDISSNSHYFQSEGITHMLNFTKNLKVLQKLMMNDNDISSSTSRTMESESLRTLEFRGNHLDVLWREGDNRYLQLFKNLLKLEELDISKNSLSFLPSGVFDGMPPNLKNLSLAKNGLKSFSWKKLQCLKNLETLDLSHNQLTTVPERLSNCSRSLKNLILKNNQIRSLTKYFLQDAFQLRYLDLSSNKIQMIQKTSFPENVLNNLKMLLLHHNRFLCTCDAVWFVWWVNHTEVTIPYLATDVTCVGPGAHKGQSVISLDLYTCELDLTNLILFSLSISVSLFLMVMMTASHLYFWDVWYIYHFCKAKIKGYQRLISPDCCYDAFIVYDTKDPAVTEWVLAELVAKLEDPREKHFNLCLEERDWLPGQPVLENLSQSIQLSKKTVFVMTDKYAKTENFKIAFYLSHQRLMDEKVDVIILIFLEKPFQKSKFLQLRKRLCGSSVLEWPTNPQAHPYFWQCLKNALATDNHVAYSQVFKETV
# [9] = test system: PBMC; test: Induction of IL12 secretion in human PBMC; format: functional, cell-based; outline: as §1
# [10] = test system: PBMC; test: as §2; format: functional, cell-based; outline: as §1; remark: listed apart in the source
# [11] = test system: PBMC; test: Induction of MCP1 secretion in human PBMC; format: functional, cell-based; outline: as §1
# [12] = molecular target: T1, Toll-like receptor 9 (Mus musculus) (UniProt Q9EQU3); test: Agonist activity at mouse TLR9 expressed in HEK293 cells assessed as activation of NF-kappaB at 10 ug/mL by SEAP reporter gene assay; format: functional, cell-based
# T1 sequence (whole entry): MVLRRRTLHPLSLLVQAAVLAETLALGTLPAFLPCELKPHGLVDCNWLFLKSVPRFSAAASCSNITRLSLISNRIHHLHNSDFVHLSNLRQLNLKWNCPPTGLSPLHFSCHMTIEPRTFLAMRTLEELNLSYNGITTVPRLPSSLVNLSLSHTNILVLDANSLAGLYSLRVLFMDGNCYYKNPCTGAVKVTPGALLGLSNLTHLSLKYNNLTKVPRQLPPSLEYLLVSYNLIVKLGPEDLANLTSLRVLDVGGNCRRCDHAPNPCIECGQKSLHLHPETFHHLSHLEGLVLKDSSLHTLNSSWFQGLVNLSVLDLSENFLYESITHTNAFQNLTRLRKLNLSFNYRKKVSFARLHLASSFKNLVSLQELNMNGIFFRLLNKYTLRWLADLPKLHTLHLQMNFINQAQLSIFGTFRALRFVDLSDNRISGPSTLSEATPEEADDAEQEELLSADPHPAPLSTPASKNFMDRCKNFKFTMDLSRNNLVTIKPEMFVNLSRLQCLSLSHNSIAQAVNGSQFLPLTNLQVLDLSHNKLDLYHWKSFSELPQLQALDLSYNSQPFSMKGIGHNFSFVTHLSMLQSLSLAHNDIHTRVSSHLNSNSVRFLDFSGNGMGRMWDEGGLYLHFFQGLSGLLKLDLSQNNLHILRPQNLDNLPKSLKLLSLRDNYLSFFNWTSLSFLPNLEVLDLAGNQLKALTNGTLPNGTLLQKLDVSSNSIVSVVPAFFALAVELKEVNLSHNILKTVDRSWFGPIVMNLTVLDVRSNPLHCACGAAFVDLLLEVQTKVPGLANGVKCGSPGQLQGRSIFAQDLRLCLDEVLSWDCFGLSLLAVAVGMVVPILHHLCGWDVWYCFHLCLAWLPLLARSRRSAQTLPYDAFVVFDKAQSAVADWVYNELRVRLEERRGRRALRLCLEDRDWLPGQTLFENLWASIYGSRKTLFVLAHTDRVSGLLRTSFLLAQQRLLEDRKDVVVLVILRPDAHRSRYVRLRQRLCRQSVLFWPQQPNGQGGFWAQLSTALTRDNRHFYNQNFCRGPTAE
# Outline: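 HEK293 cells stably expressing mouse TLR9 were transiently transfected with a SEAP reporter for 6 h. Compounds were added at 10 µg/mL for 18 h. SEAP was read with Quanti-Blue substrate and expressed as fold change in NF-κB activity.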
# [13] = test system: Mus musculus; test: Induction of cytokine KC secretion in C57BL/6 mouse at 20 mg/kg, sc; format: functional, organism-based; set-up: dose 20 mg/kg
# Outline: (§3)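 Female C57BL/6 mice, 6–8 weeks old (n=3), were injected sc with single compounds at 0.25 or 20 mg/kg. Serum was collected by retro-orbital bleed 2 h later and cytokines were measured by Luminex mouse 20-plex assay.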
# [14] = test system: Mus musculus; test: Induction of IL6 secretion in C57BL/6 mouse at 20 mg/kg, sc; format: functional, organism-based; set-up: dose 20 mg/kg; outline: as §3
# [15] = test system: Mus musculus; test: Induction of IL12 secretion in C57BL/6 mouse at 20 mg/kg, sc; format: functional, organism-based; set-up: dose 20 mg/kg; outline: as §3
# [16] = test system: Mus musculus; test: Induction of IL10 secretion in C57BL/6 mouse at 20 mg/kg, sc; format: functional, organism-based; set-up: dose 20 mg/kg; outline: as §3
# [17] = test system: Mus musculus; test: Inhibition of 5-TCTGACRTTCT-X-TCTTRCAGTCT-3-induced IL12 production in C57BL/6 mouse treated 6 hrs of induction and measured after 2 hrs at 20 mg/kg, sc; format: functional; conditions: C57BL/6, sc, route subcutaneous
# [18] = test system: Mus musculus; test: Inhibition of 5-TCTGACRTTCT-X-TCTTRCAGTCT-3-induced IL12 production in C57BL/6 mouse at 20 mg/kg, sc up to 120 hrs; format: functional; conditions: C57BL/6, sc, route subcutaneous
# Outline: (§4)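 Female C57BL/6 mice, 6-8 weeks, n = 3, given antagonist 20 mg/kg sc. TLR9 agonist at 0.25 mg/kg sc at various intervals afterward; blood taken 2 h after agonist and serum IL-12 measured by sandwich ELISA. Representative of more than six independent experiments.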
# [19] = test system: Mus musculus; test: Inhibition of 5'-TCTGACRTTCT-X-TCTTRCAGTCT-3'-induced IL12 production in C57BL/6 mouse treated 6 hrs of induction and measured after 2 hrs at 2 mg/kg, sc; format: functional; conditions: C57BL/6, sc, route subcutaneous
# Outline: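 Mice received antagonist sc at a low or high dose, then TLR9 agonist sc 6 h later. Serum IL-12 was determined 2 h after agonist administration.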
# [20] = molecular target: T1, Toll-like receptor 9 (Mus musculus); test: Antagonist activity at mouse TLR9 expressed in HEK293 cells assessed as inhibition of 5'-CTATCTGACGTTCTCTGT-3'-induced NF-kappaB activation by SEAP reporter gene assay; format: functional, cell-based
# Outline: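 Mouse TLR9-HEK293 cells were transfected with a SEAP reporter for 6 h. They were then stimulated for 18 h with agonist (0.25 or 0.5 µg/mL) plus increasing antagonist concentrations or set agonist:antagonist ratios. Quanti-Blue read-out, reported as % NF-κB activity with agonist alone as 100%.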
# [21] = organism: Mus musculus; test: Inhibition of 5'-TCTGACRTTCT-X-TCTTRCAGTCT-3'-induced IL12 production in C57BL/6 mouse measured after 2 hrs of induction by ELISA; format: functional, organism-based
# Outline: (§5)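 C57BL/6 mice (n=3) were given TLR9 agonist 0.25 mg/kg sc in the left flank and various antagonist doses sc in the right flank at the same time. Serum IL-12 was measured by sandwich ELISA 2 h after agonist.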
# [22] = test system: Mus musculus; test: Induction of cytokine MIG secretion in C57BL/6 mouse at 20 mg/kg, sc; format: functional, organism-based; set-up: dose 20 mg/kg; outline: as §3
# [23] = test system: Mus musculus; test: Inhibition of 5-TCTGACRTTCT-X-TCTTRCAGTCT-3-induced IL12 production in C57BL/6 mouse at 20 mg/kg, sc up to 168 hrs; format: functional, organism-based; set-up: dose 20 mg/kg; outline: as §4
# [24] = organism: Mus musculus; test: Inhibition of 5'-TCTGACRTTCT-X-TCTTRCAGTCT-3'-induced IL12 production in C57BL/6 mouse at 1:4 agonist to drug ratio by ELISA; format: functional, organism-based; outline: as §5
# [25] = test system: Mus musculus; test: Induction of IP10 secretion in C57BL/6 mouse at 20 mg/kg, sc; format: functional, organism-based; set-up: dose 20 mg/kg; outline: as §3
# [26] = test system: Mus musculus; test: Induction of cytokine MCP1 secretion in C57BL/6 mouse at 20 mg/kg, sc; format: functional, organism-based; set-up: dose 20 mg/kg; outline: as §3
smiles,measurement,setting,value
Nc1ccn([C@@H]2O[C@H](COP(=O)(S)O[C@H]3[C@@H](O)[C@H](n4ccc(=O)[nH]c4=O)O[C@@H]3COP(=O)(S)O[C@H]3[C@@H](O)[C@H](n4ccc(=O)[nH]c4=O)O[C@@H]3COP(=O)(S)O[C@H]3[C@@H](O)[C@H](n4ccc5c(=O)[nH]c(N)nc54)O[C@@H]3COP(=O)(S)O[C@H]3[C@@H](O)[C@H](n4ccc(=O)[nH]c4=O)O[C@@H]3COP(=O)(S)O[C@H]3[C@@H](O)[C@H](n4ccc(N)nc4=O)O[C@@H]3COP(=O)(S)O[C@H]3[C@@H](O)[C@H](n4ccc5c(=O)[nH]c(N)nc54)O[C@@H]3COP(=O)(S)O[C@H]3[C@@H](O)[C@H](n4ccc(=O)[nH]c4=O)O[C@@H]3CO)[C@@H](OP(=O)(S)OC[C@H]3O[C@@H](n4ccc(=O)[nH]c4=O)[C@H](O)[C@@H]3OP(=O)(S)OC[C@H]3O[C@@H](n4ccc5c(=O)[nH]c(N)nc54)[C@H](O)[C@@H]3OP(=O)(S)OCC(O)COP(=O)(S)O[C@H]3[C@@H](O)[C@H](n4ccc5c(=O)[nH]c(N)nc54)O[C@@H]3COP(=O)(S)O[C@H]3[C@@H](O)[C@H](n4ccc(=O)[nH]c4=O)O[C@@H]3COP(=O)(S)O[C@H]3[C@@H](O)[C@H](n4ccc(N)nc4=O)O[C@@H]3COP(=O)(S)O[C@H]3[C@@H](O)[C@H](n4ccc(=O)[nH]c4=O)O[C@@H]3COP(=O)(S)O[C@H]3[C@@H](O)[C@H](n4ccc(=O)[nH]c4=O)O[C@@H]3COP(=O)(S)O[C@H]3[C@@H](O)[C@H](n4ccc5c(=O)[nH]c(N)nc54)O[C@@H]3COP(=O)(S)O[C@H]3[C@@H](O)[C@H](n4ccc(=O)[nH]c4=O)O[C@@H]3COP(=O)(S)O[C@H]3[C@@H](O)[C@H](n4ccc(N)nc4=O)O[C@@H]3COP(=O)(S)O[C@H]3[C@@H](O)[C@H](n4ccc5c(=O)[nH]c(N)nc54)O[C@@H]3COP(=O)(S)O[C@H]3[C@@H](O)[C@H](n4ccc(=O)[nH]c4=O)O[C@@H]3CO)[C@H]2O)c(=O)n1 (stereo partly specified),Activity,[1],Active
same,Activity,[2],Active
same,Activity,[3],Active
same,Activity,[4],Active
same,Activity,[5],Active
same,Activity,[6],Active
same,Activity,[7],Active
same,Activity,[8],Active
same,Activity,[9],Active
same,Activity,[10],Active
same,Activity,[11],Active
CO[C@@H]1[C@H](OP(=O)(S)OC[C@H]2O[C@@H](n3ccc(N)nc3=O)C[C@@H]2OP(=O)(S)OC[C@H]2O[C@@H](n3cnc4c(=O)[nH]c(N)nc43)C[C@@H]2OP(=O)(S)OC[C@H]2O[C@@H](n3cc(C)c(=O)[nH]c3=O)C[C@@H]2OP(=O)(S)OC[C@H]2O[C@@H](n3cc(C)c(=O)[nH]c3=O)C[C@@H]2OP(=O)(S)OC[C@H]2O[C@@H](n3ccc(N)nc3=O)C[C@@H]2OP(=O)(S)OC[C@H]2O[C@@H](n3cc(C)c(=O)[nH]c3=O)C[C@@H]2OP(=O)(S)OC[C@H]2O[C@@H](n3ccc(N)nc3=O)C[C@@H]2OP(=O)(S)OC[C@H]2O[C@@H](n3cc(C)c(=O)[nH]c3=O)C[C@@H]2OP(=O)(S)OC[C@H]2O[C@@H](n3cnc4c(=O)[nH]c(N)nc43)C[C@@H]2OP(=O)(S)OC[C@H]2O[C@@H](n3cc(C)c(=O)[nH]c3=O)C[C@@H]2O)[C@@H](COP(=O)(S)O[C@H]2[C@@H](OC)[C@H](n3cnc4c(=O)[nH]c(N)nc43)O[C@@H]2COP(=O)(S)O[C@H]2C[C@H](n3cc(C)c(=O)[nH]c3=O)O[C@@H]2COP(=O)(S)O[C@H]2C[C@H](n3ccc(N)nc3=O)O[C@@H]2COP(=O)(S)O[C@H]2C[C@H](n3cc(C)c(=O)[nH]c3=O)O[C@@H]2COP(=O)(S)O[C@H]2C[C@H](n3cnc4c(N)ncnc43)O[C@@H]2COP(=O)(S)O[C@H]2C[C@H](n3cc(C)c(=O)[nH]c3=O)O[C@@H]2COP(=O)(S)O[C@@H]2C[C@@H](n3ccc(N)nc3=O)O[C@H]2CO)O[C@H]1n1cnc2c(N)ncnc21 (stereo partly specified),Activity,[12],inactive
same,Activity,[13],inactive
same,Activity,[14],inactive
same,Activity,[15],inactive
same,Activity,[16],inactive
same,inhibition in vivo at 20 mg/kg,[17],90%
same,inhibition in vivo at 20 mg/kg,[18],50%
same,inhibition in vivo at 2 mg/kg,[19],50%
same,Activity,[20],Dose-dependent effect
same,Activity,[21],Dose-dependent effect
same,Activity,[22],inactive
same,Activity,[23],Active
same,Activity,[24],Active
same,Activity,[25],inactive
same,Activity,[26],inactive

# From ChEMBL document CHEMBL1140884, “Oligodeoxyribonucleotide-based antagonists for Toll-like receptors 7 and 9” (2009)
